Measurements: ChEMBL document CHEMBL5543129, “Peptide Inhibitor Targeting the Extraterminal Domain in BRD4 Potently Suppresses Breast Cancer Both In Vitro and In Vivo” (J Med Chem, 2024)
Activity calls are given as the source filed them. The rule behind the calls is not given here. Square brackets hold non-standard residues; d marks the D form. Peptide text beside a SMILES is read from it. Hyp = O=C(O)[C@@H]1C[C@@H](O)CN1; Ahx = NCCCCCC(=O)O

What was measured:
MDA-MB-231 [1] = test: Inhibition of colony formation in human MDA-MB-231 cells at 10 uM incubated for 2 weeks in presence of 5 uM JQ1 by crystal violet staining based assay; assay type: functional, cell-based
How it was run: (§1)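 Cells are seeded at 1 × 10^3/well and treated with peptide (10 μM) for 2 weeks, alone or with JQ1 5 μM, iJMJD6 10 μM, ICI 2.5 μM, or tamoxifen 3 μM (tamoxifen-resistant lines). Colonies are stained with crystal violet, dissolved in 10% acetic acid, and read at 590 nm. Three biological repeats.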

Mus musculus [2] = test: Downregulation of N-myc mRNA expression in BALB/c mouse tumor xenografted with human MDA-MB-231 cells at 25 mg/kg, ip administered every 2 days by RT-qPCR analysis; assay type: functional, organism-based
[3] = Downregulation of c-Myc protein expression in human MDA-MB-231 cells assessed as fold change in remaining c-Myc level at 10 uM incubated for 24 hrs by immunoblotting analysis (reference value: 1); assay type: functional
How it was run: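 Cells (MCF7 or MDA-MB-231 in DMEM, 10% FBS, 37 °C, 5% CO2) are treated with peptide for 24 h. Lysates are taken in Tris/NaCl/EDTA/1% Triton buffer and run on 10% SDS-PAGE. Immunoblots are normalised to β-actin loading control; three repeats.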

MCF7 [4] = test: Antitumor activity against human MCF7 cells xenografted in BALB/c nude mouse assessed as reduction in tumor weight at 12.5 mg/kg, ip administered every 2 days in presence of 2.5 mg/kg fulvestrant; assay type: functional, organism-based
How it was run: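 MCF7 xenografts in female BALB/c nude mice on E2 (10^-2 M, every 2 days), randomised at ~50 mm3. Peptide 12.5 mg/kg ip every 2 days with fulvestrant 2.5 mg/kg sc (DMSO/corn oil 1:10) every 6 days. Caliper volume (1/2 × L × W²); tumours weighed at the end.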

[5] = Toxicity in BALB/c mouse xenografted with human MDA-MB-231 cells assessed as change in lung morphology at 12.5 mg/kg, ip administered every 2 days in presence of 50 mg/kg JQ1; assay type: organism-based; conditions: in vivo, 48 h
How it was run: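 Female BALB/c nude mice (4–6 weeks) carried sc MDA-MB-231 xenografts (5 × 10^6 cells) and were randomized at about 50 mm3. Peptide (12.5 mg/kg ip in saline) and JQ1 (50 mg/kg ip, DMSO/10% HPBCD 1:10) were given every 2 days, alone or combined. Body weight was recorded, and heart, liver, spleen, lung and kidney morphology and weight were assessed.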

MCF7 [6] = test: Antiproliferative activity against human MCF7 cells at 10 uM incubated for 1 week in presence of fulvestrant by CellTiter 96 Aqueous One Solution based assay; assay type: functional, cell-based; conditions: time 1.0 weeks
How it was run: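 Cells seeded at 2 × 10^3/well and treated with peptide (10 μM) alone or combined with JQ1 (5 μM), iJMJD6 (10 μM) or ICI (2.5 μM), as the line states. Viability read by MTS reagent, 1 h at 37 °C, A490. Three biological repeats.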

MDA-MB-231 [7] = test: Downregulation of […] gene expression in human MDA-MB-231 cells at 10 uM incubated for 6 hrs by RT-qPCR analysis; assay type: functional, cell-based
How it was run: (§2)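 Cells treated with peptide (10 μM) for 6 h; c-Myc, N-myc and CCND1 mRNA measured by RT-qPCR. Three biological repeats.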

T47D [8] = test: Antiproliferative activity against human T47D cells at 10 uM incubated for 1 week in presence of fulvestrant by CellTiter 96 Aqueous One Solution based assay; assay type: functional, cell-based; conditions: time 1.0 weeks
Mus musculus [9] = test: Downregulation of JMJD6 mRNA expression in BALB/c mouse tumor xenografted with human MDA-MB-231 cells at 25 mg/kg, ip administered every 2 days by RT-qPCR analysis; assay type: functional, organism-based
T47D [10] = test: Inhibition of colony formation in human T47D cells at 10 uM incubated for 2 weeks by crystal violet staining based assay; assay type: functional, cell-based; how it was run: as §1
T47D [11] = test: Antiproliferative activity against human T47D cells at 10 uM incubated for 1 week in presence of JMJD6 inhibitor by CellTiter 96 Aqueous One Solution based assay; assay type: functional, cell-based; conditions: time 1.0 weeks
[12] = Toxicity in BALB/c mouse xenografted with human MCF7 cells assessed as change in liver morphology at 12.5 mg/kg, ip administered every 2 days in presence of 50 mg/kg JQ1; assay type: organism-based; conditions: in vivo, 48 h
[13] = Downregulation of N-myc protein expression in BALB/c mouse tumor xenografted with human MCF7 cells assessed as fold change in remaining N-myc level at 25 mg/kg, ip administered every 2 days by immunoblotting analysis; assay type: functional
How it was run: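 Tumours taken from xenograft mice dosed with peptide at 25 mg/kg ip every 2 days. […] Three repeats.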

Mus musculus [14] = test: Downregulation of c-Myc mRNA expression in BALB/c mouse tumor xenografted with human MDA-MB-231 cells at 25 mg/kg, ip administered every 2 days by RT-qPCR analysis; assay type: functional, organism-based
How it was run: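 Female BALB/c nude mice (4–6 weeks) implanted subcutaneously with 5 × 10^6 cells in PBS. For MCF7 grafts, estrogen (E2, 10–2 M) is brushed on every 2 days. Treatment starts at ~50 mm3 after randomization, with peptide in normal saline ip every 2 days. Tumour mRNA is measured by RT-qPCR.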

Mus musculus [15] = test: Downregulation of CCND1 mRNA expression in BALB/c mouse tumor xenografted with human MCF7 cells at 25 mg/kg, ip administered every 2 days by RT-qPCR analysis; assay type: functional, organism-based
T47D [16] = test: Inhibition of colony formation in human T47D cells at 10 uM incubated for 2 weeks in presence of tamoxifen by crystal violet staining based assay; assay type: functional, cell-based; how it was run: as §1
[17] = Downregulation of BRD4 protein expression in human MDA-MB-231 cells assessed as fold change in remaining BRD4 level at 10 uM incubated for 24 hrs by immunoblotting analysis (reference value: 1); assay type: functional
How it was run: (§3)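 Cells treated with peptide (10 μM) for 24 h. Lysates in Tris/NaCl/EDTA/1% Triton X-100, run on 10% SDS-PAGE and immunoblotted with ECL detection. β-actin as loading control. Three repeats, quantified against untreated cells.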

MCF7 [18] = test: Downregulation of CCND1 gene expression in human MCF7 cells at 10 uM incubated for 6 hrs by RT-qPCR analysis; assay type: functional, cell-based; how it was run: as §2
[19] = Downregulation of c-Myc protein expression in BALB/c mouse tumor xenografted with human MDA-MB-231 cells assessed as fold change in remaining c-Myc level at 25 mg/kg, ip administered every 2 days by immunoblotting analysis; assay type: functional
How it was run: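 Female BALB/c nude mice (4–6 weeks) carry subcutaneous MCF7 or MDA-MB-231 grafts (5 × 10^6 cells). MCF7 mice are brushed with E2 (10–2 M) every 2 days. Dosing starts at ~50 mm3: peptide in normal saline, ip every 2 days. Tumour lysates are immunoblotted with β-actin as loading control; repeated three times.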

[20] = Toxicity in BALB/c mouse xenografted with human MCF7 cells assessed as change in kidney morphology at 12.5 mg/kg, ip administered every 2 days in presence of 50 mg/kg JQ1; assay type: organism-based; conditions: in vivo, 48 h
[21] = Downregulation of JMJD6 protein expression in human MDA-MB-231 cells assessed as fold change in remaining JMJD6 level at 10 uM incubated for 24 hrs by immunoblotting analysis (reference value: 1); assay type: functional; how it was run: as §3

## H-YGRKKRRQRRRRNQKFKCGE-OH
MDA-MB-231 [1]
  inhibition: Active
Mus musculus [2]
  Activity: Active
[3]
  fold change (FC): 0.77
MCF7 [4]
  Activity: Active
[5]
  Activity: Non-Toxic
MCF7 [6]
  Activity: Active
MDA-MB-231 [7]
  Activity: Active
T47D [8]
  Activity: Active
Mus musculus [9]
  Activity: inactive
T47D [10]
  inhibition: Active
T47D [11]
  Activity: Active
[12]
  Activity: Non-Toxic
[13]
  fold change (FC): 0.38
Mus musculus [14]
  Activity: Active
Mus musculus [15]
  Activity: Active
T47D [16]
  inhibition: Active
[17]
  fold change (FC): 1.06
MCF7 [18]
  Activity: Active
[19]
  fold change (FC): 0.22
[20]
  Activity: Non-Toxic
[21]
  fold change (FC): 1.04

## CC[C@H](C)[C@H](NC(=O)[C@H](Cc1ccc(O)cc1)NC(=O)[C@@H]1C[C@@H](O)CN1C(=O)[C@H](C)NC(=O)[C@@H](NC(=O)CCCCCNC(=O)[C@H](CCC(=O)O)NC(=O)CNC(=O)[C@H](CS)NC(=O)[C@H](CCCCN)NC(=O)[C@H](Cc1ccccc1)NC(=O)[C@H](CCCCN)NC(=O)[C@H](CCC(N)=O)NC(=O)[C@H](CC(N)=O)NC(=O)[C@H](CCCNC(=N)N)NC(=O)[C@H](CCCNC(=N)N)NC(=O)[C@H](CCCNC(=N)N)NC(=O)[C@H](CCCNC(=N)N)NC(=O)[C@H](CCC(N)=O)NC(=O)[C@H](CCCNC(=N)N)NC(=O)[C@H](CCCNC(=N)N)NC(=O)[C@H](CCCCN)NC(=O)[C@H](CCCCN)NC(=O)[C@H](CCCNC(=N)N)NC(=O)CNC(=O)[C@@H](N)Cc1ccc(O)cc1)[C@@H](C)CC)C(=O)O (H-YGRKKRRQRRRRNQKFKCGE[Ahx]IA[Hyp]YI-OH)
MDA-MB-231 [1]
  inhibition: Active
Mus musculus [2]
  Activity: Active
[3]
  fold change (FC): 0.85
MCF7 [4]
  Activity: Active
[5]
  Activity: Non-Toxic
MCF7 [6]
  Activity: Active
MDA-MB-231 [7]
  Activity: Active
T47D [8]
  Activity: Active
Mus musculus [9]
  Activity: inactive
T47D [10]
  inhibition: Active
T47D [11]
  Activity: Active
[12]
  Activity: Non-Toxic
[13]
  fold change (FC): 0.43
Mus musculus [14]
  Activity: Active
Mus musculus [15]
  Activity: Active
T47D [16]
  inhibition: Active
[17]
  fold change (FC): 0.55
MCF7 [18]
  Activity: Active
[19]
  fold change (FC): 0.44
[20]
  Activity: Non-Toxic
[21]
  fold change (FC): 0.38
